Data as given in ChEMBL document CHEMBL2331415, “Tubulin inhibitors from an endophytic fungus isolated from Cedrus deodara” (2013).
Active and inactive are the calls of the source. The calls are words filed in the database; no cut-off is given here.

Assays:
THP-1 [1] = assay: Cytotoxicity against human THP1 cells at 50 uM after 48 hrs by sulforhodamine B assay; assay type: functional
Summary of the method: (§1)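 Cells kept in RPMI-1640 with 10% FCS and 1% penicillin-G at 37 °C under 5% CO2. Seeded at 8000–14 000 cells/100 μL and exposed for 48 h. Fixed with ice-cold TCA for 1 h at 4 °C, then water-washed and stained with 0.4% SRB for 0.5 h at room temperature. Unbound dye removed with 1% acetic acid; bound dye dissolved in 10 mM Tris (pH 10.05) and read at 540 nm.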

HL-60 [2] = assay: Induction of apoptosis in human HL60 cells assessed as condensation, smoothening of the cell surface, blebbing of plasma membrane and formation of apoptotic bodies at 50 uM after 30 hrs by scanning electron microscopy; assay type: functional, cell-based
HL-60 [3] = assay: Induction of apoptosis in human HL60 cells assessed as condensation and fragmentation of nuclei at 50 uM after 30 hrs by DAPI staining based inverted fluorescence microscopy; assay type: functional, cell-based
Summary of the method: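 HL-60 seeded at 2 × 10^5 cells/mL in medium with 10% FCS and treated for 30 h at 37 °C, added from DMSO stock; controls got DMSO vehicle only. Air-dried smears fixed in methanol at −20 °C for 20 min, stained with DAPI 1 μg/mL in PBS for 20 min at room temperature in the dark, mounted in glycerol–PBS (1:1) and viewed by inverted fluorescence microscopy (40×).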

A549 [4] = assay: Cytotoxicity against human A549 cells at 50 uM after 48 hrs by sulforhodamine B assay; assay type: functional; summary of the method: as §1
Tubulin (Homo sapiens) [5] = molecular target: T1, Tubulin (Homo sapiens) (UniProt P68371+Q9H4B7+P0DPH7+P68366+Q13509+Q71U36+P04350+Q3ZCM7+P07437+P68363+Q9BQE3+Q6PEY2+Q13885+Q9BVA1+Q9BUF5); assay: Inhibition of tubulin in human THP1 cells assessed as disruption and loss of microtubule organization at 50 uM after 48 hrs by immunofluorescence microscopic analysis; assay type: cell-based; conditions: THP-1
Summary of the method: (§2)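 THP-1 seeded at 1 × 10^5 cells/well on coverslips and allowed to adhere for 24 h before treatment. Fixed in 4% paraformaldehyde for 10 min, permeabilized with 0.5% Triton-X for 5 min and blocked with 10% goat serum. Probed with anti-α-tubulin (1:100, 1 h) then Alexa Fluor 488 secondary (1:500, 1 h), counterstained with DAPI 1 μg/mL and imaged by confocal microscopy. Three separate experiments.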

HCT-116 [6] = assay: Cytotoxicity against human HCT116 cells at 50 uM after 48 hrs by sulforhodamine B assay; assay type: functional; summary of the method: as §1
SK-HEP1 = assay: Cytotoxicity against human SKHEP1 cells at 50 uM after 48 hrs by sulforhodamine B assay; assay type: functional; summary of the method: as §1
PC-3 [7] = assay: Cytotoxicity against human PC3 cells at 50 uM after 48 hrs by sulforhodamine B assay; assay type: functional; summary of the method: as §1
HL-60 [8] = assay: Induction of apoptosis in human HL60 cells assessed as condensation, smoothening of the cell surface, blebbing of plasma membrane at 30 uM after 30 hrs by scanning electron microscopy; assay type: functional, cell-based
THP-1 [9] = assay: Cytotoxicity against human THP1 cells at 20 uM after 48 hrs by sulforhodamine B assay; assay type: functional
Summary of the method: (§3)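 Cells grown in RPMI-1640 with 10% FCS and 1% penicillin-G at 37 °C, 5% CO2. Seeded at 8000–14 000 cells/100 μL and exposed for 48 h. Fixed with ice-cold TCA for 1 h at 4 °C, stained with 0.4% SRB for 0.5 h at room temperature, washed with 1% acetic acid, bound dye solubilised in 10 mM Tris pH 10.05, read at 540 nm.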

HCT-116 [10] = assay: Cytotoxicity against human HCT116 cells at 20 uM after 48 hrs by sulforhodamine B assay; assay type: functional; summary of the method: as §3
A549 [11] = assay: Cytotoxicity against human A549 cells at 20 uM after 48 hrs by sulforhodamine B assay; assay type: functional; summary of the method: as §3
PC-3 [12] = assay: Cytotoxicity against human PC3 cells at 1 uM after 48 hrs by sulforhodamine B assay; assay type: functional; summary of the method: as §1
Tubulin (Homo sapiens) [13] = molecular target: T1, Tubulin (Homo sapiens); assay: Stabilization of tubulin polymerization in human THP1 cells at 1 uM after 24 hrs by immunofluorescence microscopic analysis; assay type: cell-based; conditions: THP-1; summary of the method: as §2
HCT-116 [14] = assay: Cytotoxicity against human HCT116 cells at 1 uM after 48 hrs by sulforhodamine B assay; assay type: functional; summary of the method: as §1
A549 [15] = assay: Cytotoxicity against human A549 cells at 1 uM after 48 hrs by sulforhodamine B assay; assay type: functional; summary of the method: as §1
THP-1 [16] = assay: Cytotoxicity against human THP1 cells at 1 uM after 48 hrs by sulforhodamine B assay; assay type: functional; summary of the method: as §1

SMILES | Activity (THP-1 [1]) | Activity (HL-60 [2]) | Activity (HL-60 [3]) | Activity (A549 [4]) | microtubule disruption (Tubulin (Homo sapiens) [5]) | Activity (HCT-116 [6]) | Activity (SK-HEP1) | Activity (PC-3 [7]) | Activity (HL-60 [8]) | Activity (THP-1 [9]) | Activity (HCT-116 [10]) | Activity (A549 [11]) | Activity (PC-3 [12]) | Activity (Tubulin (Homo sapiens) [13]) | Activity (HCT-116 [14]) | Activity (A549 [15]) | Activity (THP-1 [16])
C[C@H]1C[C@H]2CCCC(O)=C2C(=O)O1 | 54% | Active | Active | 15% | Active | 44% | 23% | 23% | Active |  |  |  |  |  |  |  | 
O=c1[nH]cc(F)c(=O)[nH]1 [FLUOROURACIL] |  |  |  |  |  |  |  |  |  | 84% | 55% | 22% |  |  |  |  | 
CO[C@@]12[C@H](COC(N)=O)C3=C(C(=O)C(C)=C(N)C3=O)N1C[C@@H]1N[C@@H]12 [MITOMYCIN] |  |  |  |  |  |  |  |  |  |  |  |  | 59% |  |  |  | 
C[C@@H]1C[C@H]2CC(=O)C[C@H](C2)O1 | 0% | Active | Active | 71% | Active | 59% | 26% | 23% | Active |  |  |  |  |  |  |  | 
C[C@H]1C[C@H]2CC[C@H](O)C(O)=C2C(=O)O1 | 40% | Active | Active | 35% | Active | 35% | 3% | 34% | Active |  |  |  |  |  |  |  | 
CC(=O)O[C@H]1C(=O)[C@@]2(C)[C@H]([C@H](OC(=O)c3ccccc3)[C@]3(O)C[C@H](OC(=O)[C@H](O)[C@@H](NC(=O)c4ccccc4)c4ccccc4)C(C)=C1C3(C)C)[C@]1(OC(C)=O)CO[C@@H]1C[C@@H]2O [PACLITAXEL] |  |  |  |  |  |  |  |  |  |  |  |  |  | Active | 72% | 82% | 71%
CC1=C[C@H](O)[C@@H]2O[C@@H]2C1=O | 50% | Active | Active | 98% | Active | 56% | 100% | 22% | Active |  |  |  |  |  |  |  | 
